Results published in ChEMBL document CHEMBL1143576, “Discovery of 2-arylthiazolidine-4-carboxylic acid amides as a new class of cytotoxic agents for prostate cancer” (J Med Chem, 2005).

Key:
LNCaP [1] = test: Induction of apoptosis in human LNCaP Cell line at 2 uM concentration after 72 hr; assay type: functional
Method in brief: (§1)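 Cells were exposed to compound for 72 h. Cytoplasmic DNA-histone complexes (mono- and oligonucleosomes) were quantified by sandwich ELISA using monoclonal antibodies against DNA and histones. The enrichment factor is the OD405 ratio of treated to untreated cells.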

DU-145 = test: Antiproliferative activity against prostate cancer DU-145 cell line using sulforhodamine B(SRB) assay; assay type: functional, cell-based; conditions: Homo sapiens
Method in brief: (§2)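 Cells seeded at 1000 to 5000 per well, depending on growth rate, and exposed to a range of concentrations for 96 h, in three to five replicates. Stocks were 5 to 20 mM in DMSO, diluted into complete medium. Endpoint cell number was measured by SRB: 10% trichloroacetic acid fixation, 0.4% SRB stain, absorbance at 540 nm.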

PPC-1 = test: Antiproliferative activity against prostate cancer PPC-1 cell line using sulforhodamine B(SRB) assay; assay type: functional, cell-based; conditions: Homo sapiens; method in brief: as §2
PC-3 [2] = test: Induction of apoptosis in human PC-3 cell line at 2 uM concentration after 72 hr; assay type: functional; method in brief: as §1
PC-3 [3] = test: Induction of apoptosis in human PC-3 cell line at 20 uM concentration after 72 hr; assay type: functional; method in brief: as §1
LNCaP [4] = test: Induction of apoptosis in human LNCaP Cell line 20 at uM concentration after 72 hr; assay type: functional; method in brief: as §1
PC-3 [5] = test: Induction of apoptosis in human PC-3 cell line at 10 uM concentration after 72 hr; assay type: functional; method in brief: as §1
LNCaP [6] = test: Antiproliferative activity against prostate cancer LNCaP Cell line using sulforhodamine B(SRB) assay; assay type: functional, cell-based; conditions: Homo sapiens, Prostate gland; method in brief: as §2
PC-3 [7] = test: Induction of apoptosis in human PC-3 cell line at 5 uM concentration after 72 hr; assay type: functional; method in brief: as §1
LNCaP [8] = test: Induction of apoptosis in human LNCaP Cell line 10at uM concentration after 72 hr; assay type: functional; method in brief: as §1
RH7777 [9] = test: Antiproliferative effect against RH7777 cell line using sulforhodamine B(SRB) assay; assay type: functional, cell-based; conditions: Rattus norvegicus; method in brief: as §2
TSU = test: Antiproliferative activity against prostate cancer TSU-Pr1 cell line using sulforhodamine B(SRB) assay; assay type: functional, cell-based; conditions: Homo sapiens; method in brief: as §2
PC-3 [10] = test: Antiproliferative activity against prostate cancer PC-3 cell line using sulforhodamine B(SRB) assay; assay type: functional, cell-based, Homo sapiens; method in brief: as §2
LNCaP [11] = test: Induction of apoptosis in human LNCaP Cell line at 5 uM concentration after 72 hr; assay type: functional; method in brief: as §1
[12] = system: RH7777 (Rattus norvegicus); test: Antiproliferative effect against RH7777 cell line using sulforhodamine B(SRB) assay; No activity
RH7777 [13] = test: Induction of apoptosis in rat RH7777 cell line at 5 uM concentration after 72 hr
LNCaP [14] = test: Induction of apoptosis in human LNCaP Cell line at 10 uM concentration after 72 hr; assay type: functional; method in brief: as §1
RH7777 [15] = test: Induction of apoptosis in rat RH7777 cell line at 10 uM concentration after 72 hr
[16] = system: RH7777 (Rattus norvegicus); test: Induction of apoptosis in rat RH7777 cell line at 2 uM concentration after 72 hr
[17] = Homo sapiens, PC-3, read-out: IC50

Structure (SMILES) | IC50 (DU-145) | IC50 (LNCaP [6]) | IC50 (PC-3 [10]; [17]) | IC50 (PPC-1) | IC50 (RH7777 [9]) | IC50 (TSU) | other results
CCCCCCCCCCCCCCCCCCNC(=O)[C@H]1CSC(c2ccc(-c3ccccc3)cc2)N1 (some centres undefined) | > 20 µM | > 20 µM | > 20 µM | > 20 µM | > 20 µM | > 20 µM | 
CCCCCCCCCCCCCCCCCCCNC(=O)[C@H]1CSC(c2ccccc2)N1.Cl (some centres undefined) | > 20 µM | 13.6 µM |  | 16.8 µM |  | > 20 µM | IC50 [12]: No activity; IC50 (PC-3 [10]; pc-3): No activity
CCCCCCCCCCCCCCCCCCNC(=O)[C@H]1CSC(Cc2ccccc2)N1 (some centres undefined) | 15.3 µM | 4.4 µM | 16.4 µM | 4 µM | > 20 µM | 11.2 µM | 
CCCCCCCCCCCCCCCCCCNC(=O)[C@H]1CSC(C2CCCCC2)N1 (some centres undefined) | > 20 µM | 12.8 µM | > 20 µM | 9.3 µM | > 20 µM | > 20 µM | 
CCCCCCCCCCCCCCCCCCNC(=O)[C@H]1CSC(c2ccc(C#N)cc2)N1 (some centres undefined) | > 20 µM | 5.9 µM | > 20 µM | 5 µM | > 20 µM | > 20 µM | 
CCCCCCCCCCCCCCCCCCNC(=O)[C@H]1CSC(c2ccccc2)N1C(C)=O (some centres undefined) | ~20 µM | 16.1 µM | ~20 µM | 12.6 µM | > 20 µM | > 20 µM | 
CCCCCCCCCCCCCCCCCCNC(=O)[C@H]1CSC(c2c(Cl)cccc2Cl)N1 (some centres undefined) | > 20 µM | 13.1 µM | > 20 µM | 17.1 µM | > 20 µM | 20 µM | 
CCCCCCCCCCCCCCCCCCNC(=O)[C@H]1CSC(c2ccc([N+](=O)[O-])cc2)N1 (some centres undefined) | 15.3 µM | 8.4 µM | ~20 µM | 15.3 µM | ~20 µM | 15.9 µM | 
CCCCCCCNC(=O)[C@H]1CSC(c2ccccc2)N1 (some centres undefined) | 44.9 µM | 12.4 µM | 38.5 µM | 34.7 µM | 52.2 µM | 28 µM | 
CCCCCCCCCCCCCCCCCCNC(=O)[C@H]1CSC(c2ccccc2)N1S(C)(=O)=O (some centres undefined) | > 20 µM | > 20 µM | > 20 µM | > 20 µM | > 20 µM | > 20 µM | 
CCCCCCCCCCCCCCCCCCNC(=O)[C@H]1CSC(c2cc(F)cc(F)c2)N1 (some centres undefined) | > 20 µM | 11.2 µM | > 20 µM | 10.6 µM | > 20 µM | > 20 µM | 
CCCCCCCCCCCCCCCCCCNC(=O)c1csc(-c2ccccc2)n1 | > 20 µM | > 20 µM | > 20 µM | > 20 µM | > 20 µM | > 20 µM | 

Stronger by IC50 (DU-145), values ahead:

IC50 (DU-145) | IC50 (LNCaP [6]) | IC50 (PC-3 [10]; [17]) | Structure (SMILES) | IC50 (PPC-1) | IC50 (RH7777 [9]) | IC50 (TSU) | other results
5.4 µM | 2.1 µM | 7.8 µM | CCCCCCCCCCCCCCCCCCNC(=O)[C@H]1CSC(c2ccccc2)N1.Cl (some centres undefined) | 2 µM | 25.6 µM | 5 µM | Apoptosis (LNCaP [1]): 4.5; Apoptosis (PC-3 [2]): 1.4; Apoptosis (PC-3 [3]): 12.7; Apoptosis (LNCaP [4]): 26.1; Apoptosis (PC-3 [5]): 3.4; Apoptosis (PC-3 [7]): 2.3; Apoptosis (LNCaP [8]): 37.1; Apoptosis (LNCaP [11]): 45.2
8.7 µM | 2.1 µM | ~20 µM | CCCCCCCCCCCCCCCCCCNC(=O)[C@H]1CSC(c2ccc(OC)cc2)N1 (some centres undefined) | 1.5 µM | > 20 µM |  | 
0.0027 µM | 0.002 µM | 0.0034 µM | CC(=O)O[C@H]1C(=O)[C@@]2(C)[C@H]([C@H](OC(=O)c3ccccc3)[C@]3(O)C[C@H](OC(=O)[C@H](O)[C@@H](NC(=O)c4ccccc4)c4ccccc4)C(C)=C1C3(C)C)[C@]1(OC(C)=O)CO[C@@H]1C[C@@H]2O [PACLITAXEL] | 0.0034 µM |  | 0.0021 µM | 
8.9 µM | 11.9 µM | 15 µM | CCCCCCCCCCCCCCCCCCNC(=O)[C@H]1CSC(CCCCCCCCCCCC)N1 (some centres undefined) | 13 µM | ~20 µM | 10.7 µM | 
5.7 µM | 1.9 µM | 6.8 µM | CCCCCCCCCCCCCCCCCCNC(=O)[C@H]1CSC(c2ccc(F)cc2)N1 (some centres undefined) | 2.1 µM | 17.4 µM | 5.4 µM | 
13.8 µM | 5.1 µM | 17.3 µM | CCCCCCCCCCCCCCCCCCNC(=O)[C@H]1CSC(c2ccc(Br)cc2)N1 (some centres undefined) | 3.7 µM | > 20 µM | 18.3 µM | 
11.3 µM | 3 µM | 13.5 µM | CCCCCCCCCCCCCCCCCCNC(=O)[C@H]1CSC(c2ccc(F)c(Br)c2)N1 (some centres undefined) | 4.7 µM | 20 µM | 14 µM | 
6.6 µM | 1.7 µM | 8.1 µM | CCCCCCCCCCCCCCCCCCNC(=O)[C@H]1CSC(c2ccoc2)N1 (some centres undefined) | 1.1 µM | 10.4 µM | 4.2 µM | 
5.3 µM | 1.6 µM | 6 µM | CCCCCCCCCCCCCCCCCCNC(=O)[C@H]1CSC(c2ccc(N(C)C)cc2)N1 (some centres undefined) | 1.1 µM | > 20 µM | 3 µM | 
2.4 µM | 1.4 µM | 3 µM | CCCCCCCCCCCCCCNC(=O)[C@H]1CSC(c2ccccc2)N1.Cl (some centres undefined) | 1.3 µM | 3.4 µM | 2 µM | Apoptosis (LNCaP [1]): 14.1; Apoptosis (PC-3 [2]): 1.8; Apoptosis (RH7777 [13]): 3.2; Apoptosis (LNCaP [14]): 80.7; Apoptosis (RH7777 [15]): 2.5; Apoptosis (PC-3 [5]): 54; Apoptosis (PC-3 [7]): 18.7; Apoptosis [16]: 2.6; Apoptosis (LNCaP [11]): 75.4
10.5 µM | 1.9 µM | 12.8 µM | CCCCCCCCCCCCCCCCCCNC(=O)[C@H]1CSC(c2ccc(C)cc2)N1 (some centres undefined) | 1.9 µM | > 20 µM | 8 µM | 
7.5 µM | 3.6 µM | 9.2 µM | CCCCCCCCCCCCCCCCCCNC(=O)[C@H]1CSC(c2cccnc2)N1 (some centres undefined) | 2.9 µM | 10.5 µM | 7.8 µM | 
5.7 µM | 1.7 µM | 6.7 µM | CCCCCCCCCCCCCCCCCCNC(=O)[C@H]1CSC(c2cccc(O)c2)N1 (some centres undefined) | 1.2 µM | 31 µM | 4 µM | 
3.1 µM | 1.3 µM | 5.6 µM | CCCCCCCCCCCCCCCCCCNC(=O)[C@H]1CSC(c2ccc(NC(C)=O)cc2)N1 (some centres undefined) | 0.55 µM | 21.1 µM | 0.94 µM | 
3.9 µM | 0.82 µM | 4 µM | CCCCCCCCCCCCCCCCCCNC(=O)[C@H]1CSC(c2cc(OC)c(OC)c(OC)c2)N1 (some centres undefined) | 0.48 µM | 11.4 µM | 2.4 µM | 
4.5 µM | 0.85 µM | 5.2 µM | CCCCCCCCCCCCCCCCCCNC(=O)[C@H]1CSC(c2ccc(OC)c(OC)c2)N1 (some centres undefined) | 0.58 µM | 10.3 µM | 2.4 µM | 
8.9 µM | 2.1 µM | 11.5 µM | CCCCCCCCCCCCCCCCCCNC(=O)[C@H]1CSC(c2c[nH]c3ccccc23)N1 (some centres undefined) | 1.3 µM | > 20 µM | 4.4 µM | 
